The results in this text go back to ChEMBL document CHEMBL1155455.

Active and inactive are the calls of the source. The rule behind the calls is not given here.

Test [1] deals with Rattus norvegicus. Nature of the test: Antidiuretic activity in sc dosed Sprague-Dawley rat assessed as inhibition of U50488-induced urine output administered immediately after water loading measured 5 hrs after first dose. Type of test: functional, organism-based. The essentials:
(§1)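 Adult male Sprague-Dawley rats, groups of four. […] Urine collected hourly for 5 h in metabolic chambers, at week 0 and week 1 without redosing. Analysis by repeated-measures ANOVA and Dunnett's test.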

Test [2] deals with Rattus norvegicus. Put plainly: Antidiuretic activity in sc dosed Sprague-Dawley rat assessed as inhibition of U50488-induced urine output administered immediately after water loading measured after 5 hrs on week 1. Type of test: functional, organism-based. An outline of the steps:
as §1

As for `CC(C)[C@@H](CN1CC[C@@](C)(c2cccc(O)c2)[C@@H](C)C1)NC(=O)[C@@H]1CCc2cc(O)ccc2C1`, the Activity result in test [1] is “Dose-dependent effect”. For the same compound, the outcome in test [2] was inactive.
`CC(C)[C@@H](CN1CC[C@@](C)(c2cccc(O)c2)[C@@H](C)C1)NC(=O)[C@H]1Cc2ccc(O)cc2CN1`: the Activity entry in test [1] and in test [2] was “Dose-dependent effect” throughout.
